Assay outcomes deposited in PubChem by several laboratories.
Arbovirus inh – antivirals against arbovirus infection | arbovirus infection cell-based antiviral screen | inhibition, % at 10 µM | 200,000 tested, 0.37% active; in the data active means inhibition above about 30%
Mdm2 ligase inh – Mdm2 E3 ligase (human) inhibition; Q00987; cell-based MDM2 ubiquitination luciferase reporter, 2 h; 0 = plate control, 100 = twice control, blank-subtracted; signal enhancement, % at 5 µM; 210,000 tested, 0.11% active;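 active means signal enhancement of 30% or more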;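 further: luminescence tracks abundance of the self-degrading MDM2-luciferase fusion protein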
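Buffer or medium: Cells held in DMEM | Assay system: Stable mammalian line carrying autodegrading MDM2–luciferase fusion reporter | Quantity: 2000 cells/well | Times: 4 h settle plus 2 h compound, 37 °C | Doses: One concentration, 5 µM, with 0.2% DMSO | Technique: Luminescence with SteadyLite reagent, 15 min at room temperature | Benchmarks: Plate controls and plate blanks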
PKD1 kinase inh – inhibitors of human PKD1 kinase | Q15139 | PKD1 kinase fluorescence polarization assay | inhibition, % (concentration not given with the values) | 200,000 tested, 0.056% active | AID 797; in the data active means inhibition above about 50%
Target sequence (Q15139 whole entry, looked up): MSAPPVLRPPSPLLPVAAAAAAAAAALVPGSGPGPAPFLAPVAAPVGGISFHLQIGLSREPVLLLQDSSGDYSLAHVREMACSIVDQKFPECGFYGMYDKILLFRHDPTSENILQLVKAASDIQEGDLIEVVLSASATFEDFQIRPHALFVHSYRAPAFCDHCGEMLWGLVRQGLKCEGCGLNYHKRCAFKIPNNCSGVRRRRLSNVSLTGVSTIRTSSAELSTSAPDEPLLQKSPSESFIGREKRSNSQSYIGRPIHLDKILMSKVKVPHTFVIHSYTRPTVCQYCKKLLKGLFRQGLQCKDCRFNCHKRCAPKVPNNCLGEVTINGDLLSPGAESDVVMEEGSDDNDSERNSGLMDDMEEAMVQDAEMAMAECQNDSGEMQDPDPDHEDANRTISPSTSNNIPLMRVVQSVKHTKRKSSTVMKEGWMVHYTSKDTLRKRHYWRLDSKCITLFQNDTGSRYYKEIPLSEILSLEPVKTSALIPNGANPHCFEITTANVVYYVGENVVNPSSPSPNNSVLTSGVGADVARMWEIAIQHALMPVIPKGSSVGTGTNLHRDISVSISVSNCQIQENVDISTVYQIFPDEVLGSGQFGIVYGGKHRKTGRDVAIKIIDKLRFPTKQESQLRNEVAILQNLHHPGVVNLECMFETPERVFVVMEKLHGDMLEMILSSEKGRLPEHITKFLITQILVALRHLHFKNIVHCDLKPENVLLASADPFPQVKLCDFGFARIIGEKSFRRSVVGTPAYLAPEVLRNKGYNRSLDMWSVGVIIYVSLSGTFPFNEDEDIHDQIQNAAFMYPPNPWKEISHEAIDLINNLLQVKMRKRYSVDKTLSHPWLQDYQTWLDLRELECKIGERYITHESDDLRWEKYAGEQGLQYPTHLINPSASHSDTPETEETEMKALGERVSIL
Cl transport mod – modulates chloride dependent transport by human KCC2; Q9H2X9; KCC2 cells, thallium flux FluoZin-2 fluorescence; B-score of Tl+ flux slope (higher = more flux/activation; lower = inhibition) at 10 µM; 190,000 tested, 2.2% active; AID 1456;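 active means thallium flux slope and its plate-corrected score both differing from the plate sample mean at a set confidence after two filtering rounds, in either direction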;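 further: slope of fluorescence scaled to starting intensity during 10 to 20 s after thallium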
Calpain2 inh – calpain II (pig) inhibition; 220,000 tested, 0.37% active; AID 1236; purified calpain II, fluorogenic peptide substrate, 30 min; inhibition, % at 16 µM;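 active means inhibition above about 50%, limit read from the data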
ROMK primary – human ROMK K+ channel modulation, primary screen. P48048. Tet-inducible ROMK, thallium flux fluorescence; actives lie on both sides. B-score at 10 µM. 130,000 tested, 2% active;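 active means signal ratio slope over the read window, or its plate-corrected B-score, at least 3 SD from the plate mean, either direction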;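 further: B-score of the F/F0 ratio slope over 7 to 12 s after thallium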
ROMK retest – confirmation of human ROMK potassium channel modulators. shares compounds with ROMK primary. normalized thallium flux (F/F0 slope) at 10 µM. AID 1917. 3,000 tested, 54% active. ROMK thallium flux, fluorescence ratio; hits give low values;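 active means Flux at 10 µM at least 3 SD below or above vehicle control mean in one or both replicates; inconclusive means no clear call, values can overlap the other calls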
Hits are given with their value; – = inactive; ? = inconclusive; · = no result given. An excerpt weighted towards active compounds, which were near 3.7% of everything screened.

SMILES	Arbovirus inh	Mdm2 ligase inh	PKD1 kinase inh	Cl transport mod	Calpain2 inh	ROMK primary	ROMK retest
COC(=O)C1CCN(C(=O)CSc2ccccc2)CC1	–	–	–	–	–	–	–
Nn1c(Cc2ccccc2F)nnc1SCC(=O)Nc1cccc(S(=O)(=O)NC2=NCCCCC2)c1	–	–	–	–	–	–	·
Cc1cc(C(=O)N/N=C/c2c(C)nn(-c3ccccc3)c2C)n[nH]1	·	–	·	–	–	·	·
COc1ccc(CC(=O)OCC(=O)NCc2ccccc2Cl)cc1OC	–	–	–	–	–	–	·
N=c1c2c(-c3ccccc3)c(-c3ccccc3)n(Cc3ccco3)c2ncn1CCCN1CCOCC1	–	–	–	–	–	-2.76	0.049
C=C(C)CN(CC)c1nc(N)c(C#N)c(CC#N)c1C#N	–	–	–	·	–	-2.59	0.0547
Cc1cccc(C(=O)N2CCN(Cc3ccc4c(c3)OCO4)CC2)c1	–	–	–	–	–	·	·
Cc1ccccc1Cn1nc(C)c(NC(=O)/C=C/c2cnn(C)c2)c1C	–	–	–	·	–	3.16	–
Cc1cc(C)c2[nH]c(=O)c(CN(Cc3ccc4c(c3)OCO4)Cc3nnnn3C3CCCC3)cc2c1	–	–	–	–	–	-3.25	?
CN(c1ccccc1)S(=O)(=O)c1cccc(NC(=O)c2ccc3ncsc3c2)c1	·	–	·	·	–	·	0.0673
COCCN(Cc1ccccc1)C(=S)Nc1ccc(Cl)cc1	–	–	–	–	–	6	–
CCc1cc2c3c(c1)C(C)CC(C)(C)N3C(=O)C2=O (stereo unspecified)	–	·	–	–	–	–	·
CCOc1ccc2c(c1)/C(=N/N1C(=O)c3ccccc3C1=O)C(=O)N2	–	–	–	–	–	·	·
CC1(C)Cc2c(C#N)c(SCc3ccccc3)nc(N3CCOCC3)c2CO1	–	–	–	·	–	–	·
COc1ccc(N2CCN(C(=O)c3ccc(N(C)S(=O)(=O)c4ccc(C)cc4)cc3)CC2)cc1	–	·	–	–	–	–	·
Cc1cccc(Cc2c(C)nc3c(C(=O)N4CCN(Cc5ccc6c(c5)OCO6)CC4)cnn3c2C)c1	–	–	–	–	–	·	0.0461
Cc1cc(O)c2/c(=N\N)c(-c3csc(C)n3)coc2c1	·	·	·	–	–	·	·
O=C(N/N=C/c1ccc([N+](=O)[O-])s1)c1ccncc1	–	–	–	–	–	·	·
O=C(C[n+]1cc2ccccc2c2ccccc21)c1ccccc1	–	–	–	–	–	-3.84	0.0571
O=C(Nc1cccc(-c2cn3cccnc3n2)c1)c1ccc(Br)o1	–	–	–	–	–	·	?
CC(=O)Nc1nc2ccc(NC(=O)c3ccco3)cc2s1	–	–	–	–	–	–	·
FC(F)(F)c1cnc(COc2cc(Cl)cc(Cl)c2)c(Cl)c1	·	–	·	–	–	·	–
CC(=O)CCC(=O)N1CCCC(CNC(=O)c2ccc(-c3ccccc3)cc2)C1 (stereo unspecified)	–	–	–	–	–	·	·
CCOc1ccccc1CNn1nnnc1N	–	–	–	–	–	–	·
c1ccc(-c2c(-c3ccccc3)n(Cc3ccco3)c3ncnc(NCCCn4ccnc4)c23)cc1	–	–	–	·	–	-3.91	?
SMILES	Arbovirus inh	Mdm2 ligase inh	PKD1 kinase inh	Cl transport mod	Calpain2 inh	ROMK primary	ROMK retest
Brc1ccc2c(c1)CNc1c(ncnc1N1CCOCC1)O2	–	–	–	–	–	·	–
CCc1cccc(NC(=O)c2cc(OC)c(OC)c(OC)c2)c1	–	–	–	·	–	1.35	–
COC(=O)c1ccc(NC(=S)NNC(=O)c2ccccc2)cc1	–	–	–	–	–	0.935	–
CN(Cc1ccccc1)C(=O)c1ccccc1Br	–	–	–	·	–	-2.83	0.0662
O=c1cc(CSc2nnc(-c3cccs3)n2Cc2ccccc2)nc2sc3ccccc3n12	–	–	–	–	–	·	0.0638
Cc1ccc(OCCn2c(=O)sc3ccccc32)cc1	–	–	–	–	–	–	·
COc1ccc(-c2cc(C(F)(F)F)nc(N)n2)cc1	–	–	–	–	–	·	·
CN(C)c1ccc2c(c1)OC(N)=C(C#N)C2c1cccc(F)c1 (stereo unspecified)	–	–	–	–	–	·	0.064
CC(=O)Nc1cccc(Oc2ncnc3scc(-c4ccc(C(C)C)cc4)c23)c1	–	–	–	–	–	–	·
Cc1cc(NC(=O)CCN2C(=O)/C(=C\c3ccccc3)SC2=S)no1	·	–	·	–	–	·	·
Brc1cnc2nc[nH]c2c1	·	–	·	–	–	–	·
c1ccc2c(c1)CCN(C1=Nc3cccc4cccc1c34)C2	–	–	–	–	–	-2	0.054
Cc1c(CCOC(=O)CC23CC4CC(CC(C4)C2)C3)sc[n+]1CC(=O)c1ccc(Br)cc1	–	–	–	–	–	-5.97	0.0447
CCOc1cc(/C=C(\C#N)c2[nH]nc(N)c2C#N)ccc1O	–	–	–	·	–	4.8	–
C=CCOc1c(Br)cc(/C=N/O)cc1OCC	–	–	–	–	–	-3.78	0.0574
CC(C)NC(=S)N=Nc1c(O)[nH]c2ccc([N+](=O)[O-])cc12	–	–	–	–	–	–	·
COc1cccc(CNC(=O)C2CCN(Cc3cnn(-c4ccccc4)c3-n3cccc3)CC2)c1	–	–	–	–	–	-3.5	0.055
Cc1c(CCOC(=O)c2cc([N+](=O)[O-])cc([N+](=O)[O-])c2)sc[n+]1CC(=O)c1ccccc1	–	–	–	–	–	–	·
CCCNC(=S)Nc1cccc(C(F)(F)F)c1	–	–	–	–	–	–	?
O=C(O)c1cc([N+](=O)[O-])ccc1NCCc1ccccc1	·	–	·	–	–	·	·
COc1ccc(-c2cc(C(F)(F)F)nc(S(C)(=O)=O)n2)cc1	–	–	–	–	–	-4.23	0.0552
COc1cccc(-n2c(SCc3ccccn3)nc3c(c2=O)SCC3)c1	–	–	–	–	–	1.1	–
N/C(=N\OC(=O)c1ccc2c(c1)OCO2)c1ccncc1	·	–	·	–	–	–	·
COc1ccc(C2=NN(C(=O)CCC(=O)O)C(c3cccs3)C2)cc1 (stereo unspecified)	–	–	–	–	–	-3.48	–
O=C(NC1CCCCCC1)C1CCCN(S(=O)(=O)c2cccs2)C1 (stereo unspecified)	–	–	–	–	–	·	?
Cc1ccc(Nc2nc(-c3ccccc3)c(CC(=O)O)s2)cc1	–	–	–	–	–	–	·
CC(=O)C(Cl)C(=O)Nc1ccccc1 (stereo unspecified)	–	–	–	–	–	-5.38	0.046
